ChEMBL document CHEMBL1143237, “Sulfonamide-1,2,4-triazole derivatives as antifungal and antibacterial agents: synthesis, biological evaluation, lipophilicity, and conformational studies” (Bioorg Med Chem, 2008)
≈ marks a conversion by molar mass, not a printed value.

Assays:
[1] = Partition coefficient, log P of the compound; assay type: physicochemical; settings: octanol/water
In short: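 Calculated, not measured: AlogP, IAlogP, ClogP, Cosmo logP, mlogP, Kowwin and XlogP were computed and averaged.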

Enterobacter cloacae = assay: Antibacterial activity against Enterobacter cloacae after 24 hrs by microdilution test; assay type: functional
In short: (§1)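 Broth microdilution in LB medium in 96-well plates. Inoculum 1.0 × 10⁴ CFU per well, from a suspension set to 1.0 × 10⁵ CFU/ml in sterile saline. Compounds at […] µg/ml. Incubation 24 h at 28 °C. MIC is the lowest concentration with no visible growth under a binocular microscope. MBC by subculturing 2 µl into fresh broth for a further 72 h. OD540 read against blank. DMSO negative control.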

Salmonella enteritidis = assay: Antibacterial activity against Salmonella enteritidis ATCC 13076 after 24 hrs by microdilution test; assay type: functional, Salmonella enterica subsp. enterica serovar Enteritidis; settings: Salmonella enterica, ATCC 13076, 24 h; in short: as §1
Salmonella typhimurium = assay: Antibacterial activity against Salmonella Typhimurium ATCC 13311 after 24 hrs by microdilution test; assay type: functional, Salmonella enterica subsp. enterica serovar Typhimurium; settings: Salmonella enterica, ATCC 13311, 24 h; in short: as §1
[2] = test system: Staphylococcus epidermidis; assay: Antibacterial activity against Staphylococcus epidermidis ATCC 12228 after 24 hrs by microdilution test; assay type: functional; settings: ATCC 12228, 24 h; in short: as §1
Micrococcus luteus = assay: Antibacterial activity against Micrococcus flavus ATCC 10240 after 24 hrs by microdilution test; assay type: functional; settings: ATCC 10240, 24 h; in short: as §1
Escherichia coli = assay: Antibacterial activity against Escherichia coli ATCC 35210 after 24 hrs by microdilution test; assay type: functional; settings: ATCC 35210, 24 h; in short: as §1
Aspergillus flavus = assay: Antifungal activity against Aspergillus flavus ATCC 9643 after 72 hrs by microdilution test; assay type: functional; settings: ATCC 9643, 72 h
In short: (§2)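 Modified microdilution in malt broth. Spores were washed from malt agar with sterile 0.85% saline containing 0.1% Tween 80 and adjusted to about 1.0 × 10⁵ per well. Compounds were dissolved in DMSO and tested at […] µg/ml. Incubation 72 h at 28 °C. MIC is the lowest concentration with no visible growth under a binocular microscope. MFC by 2 µl subculture and a further 72 h at 28 °C.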

Trichoderma viride = assay: Antifungal activity against Trichoderma viride IAM 5061 after 72 hrs by microdilution test; assay type: functional; in short: as §2
Talaromyces funiculosus = assay: Antifungal activity against Penicillium funiculosum ATCC 36839 after 72 hrs by microdilution test; assay type: functional; settings: ATCC 36839, 72 h; in short: as §2
Aspergillus versicolor = assay: Antifungal activity against Aspergillus versicolor ATCC 11730 after 72 hrs by microdilution test; assay type: functional; settings: ATCC 11730, 72 h; in short: as §2
Aspergillus ochraceus = assay: Antifungal activity against Aspergillus ochraceus ATCC 12066 after 72 hrs by microdilution test; assay type: functional; settings: ATCC 12066, 72 h; in short: as §2
Aspergillus niger = assay: Antifungal activity against Aspergillus niger ATCC 6275 after 72 hrs by microdilution test; assay type: functional; settings: ATCC 6275, 72 h; in short: as §2
Bacillus cereus = assay: Antibacterial activity against Bacillus cereus ATCC 10907 after 24 hrs by microdilution test; settings: ATCC 10907, 24 h

MIC (Enterobacter cloacae) | MIC (Salmonella enteritidis) | MIC (Salmonella typhimurium) | MIC [2] | MIC (Micrococcus luteus) | MIC (Escherichia coli) | MIC (Aspergillus flavus) | MIC (Trichoderma viride) | MIC (Talaromyces funiculosus) | MIC (Aspergillus versicolor) | SMILES | MBC (Enterobacter cloacae) | MBC (Salmonella enteritidis) | MBC (Salmonella typhimurium) | MBC [2] | MBC (Micrococcus luteus) | MBC (Escherichia coli) | MFC (Aspergillus flavus) | MFC (Trichoderma viride) | MFC (Talaromyces funiculosus) | MFC (Aspergillus versicolor) | other results
100 mg/L (≈ 196 µM) | 150 mg/L (≈ 294 µM) | 100 mg/L (≈ 196 µM) | 150 mg/L (≈ 294 µM) | 150 mg/L (≈ 294 µM) | 100 mg/L (≈ 196 µM) | 100 mg/L (≈ 196 µM) | 100 mg/L (≈ 196 µM) | 100 mg/L (≈ 196 µM) | 100 mg/L (≈ 196 µM) | COc1cc(Cc2n[nH]c(=S)n2-c2ccc(Cl)cc2)c(S(=O)(=O)N2CCOCC2)cc1OC | 100 mg/L (≈ 196 µM) | 150 mg/L (≈ 294 µM) | 150 mg/L (≈ 294 µM) | 150 mg/L (≈ 294 µM) | 150 mg/L (≈ 294 µM) | 150 mg/L (≈ 294 µM) | 150 mg/L (≈ 294 µM) | 150 mg/L (≈ 294 µM) | 150 mg/L (≈ 294 µM) | 150 mg/L (≈ 294 µM) | logP [1]: 2.25; MFC (Aspergillus ochraceus): 150 mg/L (≈ 294 µM); MIC (Aspergillus ochraceus): 100 mg/L (≈ 196 µM); MFC (Aspergillus niger): 150 mg/L (≈ 294 µM); MIC (Aspergillus niger): 150 mg/L (≈ 294 µM); MBC (Bacillus cereus): 150 mg/L (≈ 294 µM); MIC (Bacillus cereus): 150 mg/L (≈ 294 µM)
100 mg/L (≈ 217 µM) | 150 mg/L (≈ 326 µM) | 150 mg/L (≈ 326 µM) | 150 mg/L (≈ 326 µM) | 150 mg/L (≈ 326 µM) | 150 mg/L (≈ 326 µM) | 100 mg/L (≈ 217 µM) | 150 mg/L (≈ 326 µM) | 100 mg/L (≈ 217 µM) | 100 mg/L (≈ 217 µM) | COc1cc(Cc2n[nH]c(=S)n2-c2ccccc2)c(S(=O)(=O)N2CCCC2)cc1OC | 100 mg/L (≈ 217 µM) | 150 mg/L (≈ 326 µM) | 150 mg/L (≈ 326 µM) | 150 mg/L (≈ 326 µM) | 150 mg/L (≈ 326 µM) | 150 mg/L (≈ 326 µM) | 150 mg/L (≈ 326 µM) | 150 mg/L (≈ 326 µM) | 150 mg/L (≈ 326 µM) | 150 mg/L (≈ 326 µM) | logP [1]: 2.13; MFC (Aspergillus ochraceus): 150 mg/L (≈ 326 µM); MIC (Aspergillus ochraceus): 100 mg/L (≈ 217 µM); MFC (Aspergillus niger): 150 mg/L (≈ 326 µM); MIC (Aspergillus niger): 150 mg/L (≈ 326 µM); MBC (Bacillus cereus): 150 mg/L (≈ 326 µM); MIC (Bacillus cereus): 150 mg/L (≈ 326 µM)
100 mg/L (≈ 211 µM) | 150 mg/L (≈ 316 µM) | 100 mg/L (≈ 211 µM) | 150 mg/L (≈ 316 µM) | 150 mg/L (≈ 316 µM) | 100 mg/L (≈ 211 µM) | 100 mg/L (≈ 211 µM) | 100 mg/L (≈ 211 µM) | 100 mg/L (≈ 211 µM) | 100 mg/L (≈ 211 µM) | COc1cc(Cc2n[nH]c(=S)n2-c2ccccc2)c(S(=O)(=O)N2CCCCC2)cc1OC | 100 mg/L (≈ 211 µM) | 150 mg/L (≈ 316 µM) | 150 mg/L (≈ 316 µM) | 150 mg/L (≈ 316 µM) | 150 mg/L (≈ 316 µM) | 150 mg/L (≈ 316 µM) | 150 mg/L (≈ 316 µM) | 150 mg/L (≈ 316 µM) | 150 mg/L (≈ 316 µM) | 150 mg/L (≈ 316 µM) | logP [1]: 2.63; MFC (Aspergillus ochraceus): 150 mg/L (≈ 316 µM); MIC (Aspergillus ochraceus): 100 mg/L (≈ 211 µM); MFC (Aspergillus niger): 150 mg/L (≈ 316 µM); MIC (Aspergillus niger): 100 mg/L (≈ 211 µM); MBC (Bacillus cereus): 150 mg/L (≈ 316 µM); MIC (Bacillus cereus): 150 mg/L (≈ 316 µM)

Continued, compound first:

SMILES | MIC (Enterobacter cloacae) | MIC (Salmonella enteritidis) | MIC (Salmonella typhimurium) | MIC [2] | MIC (Micrococcus luteus) | MIC (Escherichia coli) | MIC (Aspergillus flavus) | MIC (Trichoderma viride) | MIC (Talaromyces funiculosus) | MIC (Aspergillus versicolor) | MBC (Enterobacter cloacae) | MBC (Salmonella enteritidis) | MBC (Salmonella typhimurium) | MBC [2] | MBC (Micrococcus luteus) | MBC (Escherichia coli) | MFC (Aspergillus flavus) | MFC (Trichoderma viride) | MFC (Talaromyces funiculosus) | MFC (Aspergillus versicolor) | other results
c1ccc(-c2ccc(C(c3ccccc3)n3ccnc3)cc2)cc1 (centres undefined) [BIFONAZOLE] | – | – | – | – | – | – | 150 mg/L (≈ 483 µM) | 200 mg/L (≈ 644 µM) | 200 mg/L (≈ 644 µM) | 150 mg/L (≈ 483 µM) | – | – | – | – | – | – | 200 mg/L (≈ 644 µM) | 250 mg/L (≈ 805 µM) | 250 mg/L (≈ 805 µM) | 200 mg/L (≈ 644 µM) | MFC (Aspergillus ochraceus): 200 mg/L (≈ 644 µM); MIC (Aspergillus ochraceus): 150 mg/L (≈ 483 µM); MFC (Aspergillus niger): 250 mg/L (≈ 805 µM); MIC (Aspergillus niger): 200 mg/L (≈ 644 µM)
CN[C@@H]1[C@H](O[C@H]2[C@H](O[C@H]3[C@H](O)[C@@H](O)[C@H](N=C(N)N)[C@@H](O)[C@@H]3N=C(N)N)O[C@@H](C)[C@]2(O)C=O)O[C@@H](CO)[C@H](O)[C@H]1O [STREPTOMYCIN] | 50 mg/L (≈ 86 µM) | 50 mg/L (≈ 86 µM) | 50 mg/L (≈ 86 µM) | 150 mg/L (≈ 258 µM) | 100 mg/L (≈ 172 µM) | 100 mg/L (≈ 172 µM) | – | – | – | – | 100 mg/L (≈ 172 µM) | 100 mg/L (≈ 172 µM) | 100 mg/L (≈ 172 µM) | 100 mg/L (≈ 172 µM) | 150 mg/L (≈ 258 µM) | 150 mg/L (≈ 258 µM) | – | – | – | – | MBC (Bacillus cereus): 150 mg/L (≈ 258 µM); MIC (Bacillus cereus): 100 mg/L (≈ 172 µM)
COc1cc(Cc2n[nH]c(=S)n2-c2ccc(Cl)cc2)c(S(=O)(=O)N(C)C)cc1OC | 100 mg/L (≈ 213 µM) | 150 mg/L (≈ 320 µM) | 150 mg/L (≈ 320 µM) | 150 mg/L (≈ 320 µM) | 150 mg/L (≈ 320 µM) | 100 mg/L (≈ 213 µM) | 50 mg/L (≈ 107 µM) | 50 mg/L (≈ 107 µM) | 100 mg/L (≈ 213 µM) | 100 mg/L (≈ 213 µM) | 100 mg/L (≈ 213 µM) | 150 mg/L (≈ 320 µM) | 150 mg/L (≈ 320 µM) | 150 mg/L (≈ 320 µM) | 150 mg/L (≈ 320 µM) | 150 mg/L (≈ 320 µM) | 100 mg/L (≈ 213 µM) | 100 mg/L (≈ 213 µM) | 100 mg/L (≈ 213 µM) | 150 mg/L (≈ 320 µM) | logP [1]: 2.4; MFC (Aspergillus ochraceus): 150 mg/L (≈ 320 µM); MIC (Aspergillus ochraceus): 100 mg/L (≈ 213 µM); MFC (Aspergillus niger): 150 mg/L (≈ 320 µM); MIC (Aspergillus niger): 100 mg/L (≈ 213 µM); MBC (Bacillus cereus): 150 mg/L (≈ 320 µM); MIC (Bacillus cereus): 150 mg/L (≈ 320 µM)
